Common to all, as to type: functional, cell-free
Experiment [1] can be described thus: Antiplatelet activity against collagen ADP-induced platelet aggregation in human plasma preincubated for 2 mins before addition of inducer by turbidimetric method. An outline of the steps: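 Citrated PRP (blood:130 mM trisodium citrate 9:1, centrifuged 100 g for 30 min) from healthy human donors. Compound or DMSO preincubation at 37 °C for 2 min before ADP (final 5.0 μM). Turbidimetric (Born) read of light transmission after 3 min. IC50 from ≥5-concentration inhibition curve against solvent control; mean ±SD over at least five platelet batches.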

Experiment [2] is described as follows: Antiplatelet activity against collagen collagen-induced platelet aggregation in human plasma preincubated for 2 mins before addition of inducer by turbidimetric method. An outline of the steps: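 Platelet-rich plasma prepared from healthy volunteers' blood in 130 mM trisodium citrate (9:1), centrifuged 100 g, 30 min. After 2 min at 37 °C with compound or DMSO, bovine tendon collagen added (final 5.0 μg/mL). Born turbidimetric method, light transmission at 3 min. IC50 derived from inhibition–concentration curve (≥5 concentrations) relative to solvent control; mean ±SD, ≥5 platelet batches.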

Experiment [3] can be described thus: Antiplatelet activity against collagen A23187-induced platelet aggregation in human plasma preincubated for 2 mins before addition of inducer by turbidimetric method. In short, it runs like this:
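Human PRP from citrated blood of healthy volunteers (9:1 with 130 mM trisodium citrate, spun 100 g 30 min). Preincubated with compound or DMSO 37 °C 2 min, then A23187 added (final 20.0 μM). Born turbidimetric aggregometry; light transmission at 3 min. At least five concentrations; IC50 from inhibition–concentration curve versus solvent control, mean ±SD of at least five platelet batches.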

The structures appear in SMILES notation.

What is called IC50 is the point on the concentration scale where inhibition reaches its midpoint. Read a high IC50 as weaker potency in that assay. For `Cc1[nH]c(=O)c(C#N)cc1-c1ccncc1` [MILRINONE], the values for the IC50 in experiment [1], in experiment [2] and in experiment [3] were 11 µM, 12 µM and 14 µM, respectively.

For `O=c1cc(N2CCNCC2)nc2n(CCc3ccccc3)c3ccccc3n12`, the IC50 in experiment [1] stood at 53 µM; in experiment [2] it was 15 µM; in experiment [3], 75 µM.

`CC(c1ccccc1)n1c2ccccc2n2c(=O)cc(N3CCNCC3)nc12` (stereo not drawn): the IC50 in experiment [1] was 163 µM; in experiment [2] it was 172 µM; in experiment [3] it was 175 µM.

As to `O=c1cc(N2CCNCC2)nc2n(CCN3CCCC3)c3ccccc3n12`, the 50% inhibitory concentration (IC50) in experiment [1] is 16 µM; in experiment [2] it was 28 µM; in experiment [3], 42 µM.

For the compound `CCN(CC)CCn1c2ccccc2n2c(=O)cc(N3CCNCC3)nc12`, the IC50 in experiment [1] was found to be 16 µM; in experiment [2], 13 µM; in experiment [3], 13 µM.

Turning to `O=C1CCc2cc(OCCCCc3nnnn3C3CCCCC3)ccc2N1` [CILOSTAZOL], the figures for the IC50 in experiment [1], in experiment [2] and in experiment [3] were 73 µM, 40 µM and 109 µM, respectively.

Regarding `CCCn1c2ccccc2n2c(=O)cc(N3CCNCC3)nc12`, the IC50 was found to be 62 µM in experiment [1], 50 µM in experiment [2] and 50 µM in experiment [3].

`CC(=O)Oc1ccccc1C(=O)O` [ASPIRIN]: the half-inhibitory concentration (IC50) in experiment [1] was more than 1000 µM; in experiment [2] it was 183 µM; in experiment [3], more than 1000 µM.

In the case of `O=c1cc(N2CCNCC2)nc2n(Cc3cccnc3)c3ccccc3n12`, the IC50 in experiment [1] is 15 µM; in experiment [2], 9 µM; in experiment [3] it was 23 µM.

Regarding `CCn1c2ccccc2n2c(=O)cc(N3CCNCC3)nc12`, the figures for the IC50 in experiment [1], in experiment [2] and in experiment [3] were 127 µM, 55 µM and 206 µM, respectively.

Turning to `CN(C)CCn1c2ccccc2n2c(=O)cc(N3CCNCC3)nc12`, the IC50 was 36 µM in experiment [1], 8 µM in experiment [2] and 41 µM in experiment [3].

Consider `O=c1cc(N2CCNCC2)nc2n(CCN3CCOCC3)c3ccccc3n12`, for which the IC50 in experiment [1] was 12 µM; in experiment [2] it was 15 µM; in experiment [3], 11 µM.

For `O=c1cc(N2CCNCC2)nc2n(Cc3ccccn3)c3ccccc3n12`, the figures for the IC50 in experiment [1], in experiment [2] and in experiment [3] were 19 µM, 30 µM and 38 µM, respectively.

As for `COc1c(C)cnc(Cn2c3ccccc3n3c(=O)cc(N4CCNCC4)nc23)c1C`, the results for the IC50 in experiment [1], in experiment [2] and in experiment [3] were 33 µM, 49 µM and 56 µM, respectively.

For the compound `CCN(CC)c1cc(=O)n2c3ccccc3n(CC)c2n1`, the IC50 in experiment [1] was more than 1000 µM; in experiment [2], 75 µM; in experiment [3], more than 1000 µM.

As to `CSCn1c2ccccc2n2c(=O)cc(N3CCNCC3)nc12`, the IC50 came out at 26 µM in experiment [1], 31 µM in experiment [2] and 60 µM in experiment [3].

For the compound `O=c1cc(N2CCNCC2)nc2n(Cc3ccccc3)c3ccccc3n12`, the figures for the IC50 in experiment [1], in experiment [2] and in experiment [3] were 90 µM, 27 µM and 143 µM, respectively.

On to `O=c1cc(N2CCNCC2)nc2oc3ccc(Cl)cc3n12`, for which the IC50 came to 3.6 µM in experiment [1], 8.8 µM in experiment [2] and 13 µM in experiment [3].

In the case of `CCN(CC)c1cc(=O)nc2n(CC)c3ccccc3n12`, the IC50 is more than 1000 µM in experiment [1], 75 µM in experiment [2] and 415 µM in experiment [3].

For the compound `CC(C)n1c2ccccc2n2c(=O)cc(N3CCNCC3)nc12`, the half-inhibitory concentration (IC50) stood at 116 µM in experiment [1], 77 µM in experiment [2] and 142 µM in experiment [3].

Take `O=c1cc(N2CCNCC2)nc2n(Cc3ccncc3)c3ccccc3n12`: the values for the half-maximal inhibitory concentration (IC50) in experiment [1], in experiment [2] and in experiment [3] were 15 µM, 21 µM and 32 µM, respectively.

Source of the values: ChEMBL document CHEMBL2331342, “Synthesis, in vitro antiplatelet activity and molecular modelling studies of 10-substituted 2-(1-piperazinyl)pyrimido[1,2-a]benzimidazol-4(10H)-ones” (Eur J Med Chem, 2013).
